ChEMBL document CHEMBL4513216, “Probing the Open Global Health Chemical Diversity Library for Multistage-Active Starting Points for Next-Generation Antimalarials” (ACS Infect Dis, 2020)

Assay: Toxicity liver stage against HepG2, at 10uM
Type: cell-based
Set-up: test concentration 10 uM, cell line HepG2-A16-CD81EGFP
Conditions: human, HepG2-A16-CD81EGFP cells; read-out: INHIBITION
Outline: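 Uninfected HepG2-A16-CD81EGFP cells, 3 × 10^3 per well, 1536-well, plated on prespotted compound at 10 μM final, parasite-free screening media added to match infected plates; puromycin 10 μM positive, DMSO 0.5% negative; run in parallel with 48 h PbLuc assay at 37 °C, 5% CO2; viability by CellTiter-Glo luminescence, normalized to controls.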

| Compound | cytotoxicity at 10 µM [%] |
| --- | --- |
| Cn1c(CN2CCOCC2)nnc1C1CCN(C(=O)C2CCCC2)CC1 | -17.8 |
| COC(=O)C1(NCc2nc(C)c(C)o2)CCC(C)CC1 (stereo unspecified) | -5.54 |
| CC(C)OCc1ncn2c1CN(Cc1cccs1)CCC2 | 8.44 |
| O=C(O)[C@@H]1CN(C(=O)CCN2CCCCC2)C[C@H]1c1ccccc1 | 1.25 |
| Cc1cc(NC(=O)Cn2cc(C#N)c(=O)c3cc(Br)ccc32)no1 | 16.5 |
| Fc1ccc(CN2CCOC(Cn3cncn3)C2)c2ncccc12 (stereo unspecified) | 0.219 |
| O=S(=O)(C1CC1)N1CCO[C@@H]2CN(Cc3cccs3)C[C@@H]2C1 | -154 |
| COc1ccccc1C(O)CNC(=O)NCc1cccnc1OC (stereo unspecified) | -4.48 |
| Cc1cc(C(=O)NC2CCc3c(ccc(=O)n3CCN(C)C)C2)no1 (stereo unspecified) | -0.58 |
| O=C(CCCOc1cccc(F)c1)N1CCCC(n2cccn2)C1 (stereo unspecified) | -16 |
| CC(C)C1SCC(=O)Nc2c1cnn2-c1ccc(Cl)cc1F (stereo unspecified) | 17.2 |
| FC(F)Oc1ccccc1CNCc1cc(Br)c2c(c1)OCO2 | 10.7 |
| CC(C)[C@H]1CN(Cc2ccccc2C#N)C[C@@H]1NC(=O)C1CCOCC1 | 1.47 |
| CN(CC(=O)NCC1CCCCC1)S(=O)(=O)c1cccnc1 | 3.82 |
| O=C(NCCc1ccccc1)NCC(O)c1cccs1 (stereo unspecified) | -11.9 |
| O=C(c1ccoc1)N(Cc1cccnc1)C1CC1 | -13.2 |
| c1ccc(CNC2CCc3ncnn3C2)nc1 (stereo unspecified) | -6.69 |
| CN(C)c1cc(CNCc2ccc(N3CCOCC3)cc2)ccn1 | 23.3 |
| COC(=O)CNC(=O)C(C)Oc1ccccc1C(F)(F)F (stereo unspecified) | 6.08 |
| CC1CCN(C(=O)C(C)N2CCc3[nH]nc(C(F)(F)F)c3C2)CC1 (stereo unspecified) | 2.54 |
| Cc1cccc(N2CC(c3nnc(N)s3)CC2=O)c1 (stereo unspecified) | 3.79 |
| O=C(COCC1CC1)N1CCCC(n2cccn2)C1 (stereo unspecified) | 4.6 |
| COc1ccc(CN(C)C(=O)CCC(=O)c2cccs2)c(OC)c1OC | -10.7 |

| Compound | cytotoxicity at 10 µM [%] |
| --- | --- |
| COc1ncc(-c2nccn2CCN(C)C)cn1 | -17.4 |
| O=C(CCN1CCOC(Cn2cccn2)C1)NC1CCCCC1 (stereo unspecified) | -6.28 |
| COC(=O)C(C)N(Cc1cc(=O)n(C)c(=O)n1C)C1CC1 (stereo unspecified) | -0.719 |
| Cc1nccn1CCCN1CCC(c2nccn2CC2CCC2)CC1 | -20.8 |
| Cc1nc(C)c(C(=O)NCCOc2ccc(C(F)(F)F)cn2)o1 | 2.42 |
| COC1COC2(CCN(S(=O)(=O)c3ccc(F)cc3)CC2)C1 (stereo unspecified) | -95.9 |
| Cc1ccccc1N1CCCN(C(=O)CCc2ccncc2)CC1 | -9.88 |
| O=c1[nH]c2c(c(=O)n1C1CCCCC1)CCC2NCCc1ccccc1 (stereo unspecified) | -6.91 |
| COc1cccc(CN2C[C@H]3CCNCC[C@H]3S2(=O)=O)c1 | -8.81 |
| CN1CCC2(CC1)CN(C(=O)c1cccnc1)Cc1ccccc12 | -66.2 |
| Cc1noc(-c2cccnc2N(C)Cc2cc(C)on2)n1 | -5.1 |
| O=C(Cn1nc2c(cc1=O)CSCC2)NC(Cc1ccccc1)C(=O)O (stereo unspecified) | -10.1 |
| O=C(CNc1cc2c(cc1Br)OCCO2)NC1CCS(=O)(=O)C1 (stereo unspecified) | 6.43 |
| N#Cc1cccc(NC(=O)N2CCCC(N3CCCC3=O)C2)c1 (stereo unspecified) | 7.92 |
| Cc1ncc2c(n1)CN(C(C(N)=O)c1ccccc1)CC2 (stereo unspecified) | 0.66 |
| F[C@@H]1CN(CC2CC2)C[C@@H]1OCc1nc2cnccc2[nH]1 | 8.42 |
| O=C(Nc1ccccc1OC(F)F)C1=NN(c2ccccc2)C(=O)CN1 | -3.58 |
| CN(Cc1nc(-c2cccnc2)no1)C(=O)c1cnc2n1CCCC2 | 6.32 |
| Cc1ccccc1N1CC2(CCN(c3nncs3)C2)CC1=O (stereo unspecified) | -7.74 |
| CCN(CC)C(=O)Cn1nc(C(C)C)c2cnn(C(C)(C)C)c2c1=O | 0.703 |
| O=S(=O)(N1CCOCC1)N1CCCCC1CCc1ccc(O)cc1 (stereo unspecified) | -4.44 |
| O=C(CCNC1(c2nccs2)CCCC1)N1CCOCC1 | 0.79 |
| Cc1cccc(NC(=O)CNC(=O)Cn2ncc(Cl)c(Cl)c2=O)c1C | 12.7 |

| Compound | cytotoxicity at 10 µM [%] |
| --- | --- |
| Cc1nc(CN2CCCCC2CCc2cccs2)co1 (stereo unspecified) | -2.36 |
| Cc1ccnc(NCCNC(=O)CCNC(=O)c2ccccc2F)c1 | 1.5 |
| CN(C)CCN1CCCC12CCCN(Cc1ccco1)C2 (stereo unspecified) | 10.3 |
| CNc1nc(CNC(=O)Nc2ccccc2-c2noc(C)n2)cs1 | -6.56 |
| CCSc1ccc(NC(=O)NC2CCc3[nH]ncc3C2)cn1 (stereo unspecified) | -3.27 |
| Cn1cc(-c2nnn3c2COC(CNC(=O)c2cccs2)C3)cn1 (stereo unspecified) | 3.31 |
| NCc1ccnc(Oc2ccc(F)cc2)c1 | 12.4 |
| Cc1nn(C)c(N(C)C)c1CNCc1ccnc(N2CCCCC2)c1 | -9.32 |
| CCc1cc(N2CCC3(CCCNC3=O)C2)nc(N2CCOCC2)n1 (stereo unspecified) | -0.28 |
| C[S+]([O-])c1ccc(NC(=O)CC2=CCCCC2)cc1 (stereo unspecified) | 0.304 |
| CCN(c1ccc(C(=O)N2CCCC(C)C2)cc1)S(=O)(=O)CC (stereo unspecified) | -8.6 |
| NC(=O)C1CCCN(Cc2c(-c3ccco3)[nH]c3ncccc23)C1 (stereo unspecified) | 3.91 |
| c1csc(-c2noc(C3CN(Cc4ccc5c(c4)CCO5)C3)n2)c1 | -8.2 |
| O=C(c1ccno1)N1CCC2(CC(=O)N(c3ccc4c(c3)OCO4)C2)C1 (stereo unspecified) | 9.82 |
| O=C1[C@@H]2CCN(Cc3ccncc3)C[C@@H]2OCCN1c1ccccc1 | -1.06 |
| O=C(NCc1nncn1C1CCCCC1)C1COc2ccccc2C1 (stereo unspecified) | 3.16 |
| Cc1ccccc1-c1cncc(C2CCN(CCO)CC2)n1 | -1.61 |
| Cc1nc(C2CCN(C(=O)c3cnc(N(C)C)nc3)CC2)c2sccn12 | -4.5 |
| Cc1sc2nc(CCN)nc(N(C)CCCC3CCCO3)c2c1C (stereo unspecified) | -6.01 |
| CC(C)CCNC(=O)c1csc(NC2CC2)n1 | -0.243 |
| Cn1nc(C2CCN(C(=O)Cc3cccc(F)c3)CC2)c2cccnc21 | -0.439 |
| O=C(NCCCOc1cccnc1)c1cn(Cc2ccccc2F)nn1 | 1.03 |
| CCOCC1CC2(CCN(C(=O)C3CCSCC3)CC2)CO1 (stereo unspecified) | 2.5 |

| Compound | cytotoxicity at 10 µM [%] |
| --- | --- |
| Cc1ccsc1C(=O)N1CCCn2nnc(Cn3cccn3)c2C1 | 7.37 |
| CCc1nc2c(c(NCc3cc(-c4cccnc4)no3)n1)CCNCC2 | 0.811 |
| Cn1cc(CN2CCc3ncnc(C4CCOC4)c3CC2)cn1 (stereo unspecified) | -7.46 |
| CN1C(=O)CC[C@@H]2N(C(=O)CCc3cccnc3)CCCC[C@@]21C | 3.82 |
| Cc1ccccc1SC1CCN(C(=O)C2CNCC(=O)N2)CC1 (stereo unspecified) | -3.81 |
| CC(=O)N(Cc1ncc(C)o1)C1CCN(Cc2cc(C)on2)C1 (stereo unspecified) | -5.03 |
| CC(C)N1CCCC2(CCN(Cc3nncn3C(C)C)C2)C1=O (stereo unspecified) | -108 |
| CC(C)c1n[nH]c(C2CN(C(=O)COCC(F)(F)F)CCO2)n1 (stereo unspecified) | -10.3 |
| Cc1nc(C(=O)N(C)CC(=O)N(C)C)nn1-c1ccccc1C(C)C | -6.5 |
| CCOc1cccc2c1OCC(C(=O)NS(=O)(=O)c1ccc(Cl)s1)=C2 | -3.21 |
| COc1cc(Oc2ccc(C(F)(F)F)cn2)ccc1CN1CCCC1 | 51.5 |
| CN(C(=O)c1ccccc1F)[C@@H]1CC[C@@H](O)[C@@H]1O | -6.11 |
| COCCn1ccnc1C1CCCN(C(=O)c2ccncc2F)C1 (stereo unspecified) | 0.0773 |
| CCc1cc(NCCc2cccnc2)n2nc(C)c(C)c2n1 | 2.12 |
| Cc1ncc(CNC(CCO)C2CCCCC2)s1 (stereo unspecified) | -48.7 |
| Cc1cnn(CC2CCCCN2C(=O)CN(C)C2CC2)c1 (stereo unspecified) | -1.23 |
| NC1CC(C(F)(F)F)=NC=C1c1ccc(Cl)cc1 (stereo unspecified) | 50.2 |
| CC(C)(CC(=O)N(CC(N)=O)C1CCCC1)c1ccccc1 | -4.95 |
| Cc1ccc(CN(CCN(C)C)Cc2ccnn2C2CCCCO2)o1 (stereo unspecified) | 0.267 |
| O=C(O)c1cc(N2C[C@H](NC(=O)C3CCOCC3)[C@@H](C3CC3)C2)ccn1 | -4.23 |
| CC1=C[C@@H](CN2CCC(O)CC2)[C@H](C(C)C)C[C@H]1Cc1nnc(C)o1 | 0.788 |
| CC(C)=CCN1CCOC(Cn2nc(C)cc2C)C1 (stereo unspecified) | -9.93 |
| Cc1csc(N2CCN(C(=O)CCc3nccs3)CC2)n1 | -3.68 |

| Compound | cytotoxicity at 10 µM [%] |
| --- | --- |
| O=C1CC(c2ccc3c(c2)OCO3)c2snc(C(=O)O)c2N1 (stereo unspecified) | 4.43 |
| CCN(Cc1ccncc1)C1CCCN(Cc2ccc(F)cc2Cl)C1 (stereo unspecified) | 7.94 |
| Cc1ccc(C(=O)N2C[C@@H]3CCCO[C@@H]3[C@H](N3CCCC3)C2)cn1 | -3.8 |
| c1ccc(O[C@H]2COCCN(Cc3c[nH]c4ccccc34)C2)cc1 | -0.347 |
| CC1c2ncc(Cn3cccn3)n2CCN1S(C)(=O)=O (stereo unspecified) | -99.2 |
| CCn1cc(CN2CCC(O)(Cn3ccc4ncccc43)CC2)cn1 | -16.3 |
| O=C(NCC1CC(=O)N(CCc2ccccc2)C1)c1c(F)cccc1F (stereo unspecified) | 9.52 |
| COc1ncccc1NC(=O)N1CCCC(CNC(=O)OC(C)(C)C)C1 (stereo unspecified) | -1.71 |
| CN1CCCC(c2cccc(-c3ccccc3F)n2)C1 (stereo unspecified) | 2.58 |
| Cc1ncc(CN(C)Cn2nc(-c3ccccc3)oc2=O)s1 | -2.81 |
| CCn1cc2c(n1)C(COC)CN(C(=O)COc1ccccc1)C2 (stereo unspecified) | -2.88 |
| O=C(CCc1ccccc1)N1CCCCC1C1OCCO1 (stereo unspecified) | -45.1 |
| Cc1cc(C)n(CC2CCCN2C(=O)CCNc2ncccn2)n1 (stereo unspecified) | -2.31 |
| COCC(O)CN1CCC(=O)N(CC(=O)C(C)(C)C)Cc2ccccc21 (stereo unspecified) | 6.31 |
| Cc1cccc(C(=O)N2CCCC[C@]3(C)NC(=O)CCC[C@H]23)n1 | -21.3 |
| CC(C(=O)NCCCN1CCN(c2ccccc2)CC1)n1cncn1 (stereo unspecified) | -5.93 |
| O=C(Nc1ccccc1OCCc1ccccn1)NC1CCOCC1 | 2.43 |
| Cc1nnc2n1CCN(CCOc1ccccc1C#N)C2 | -4.53 |
| CCCc1ccc(CN2CCN(C(=O)C(C)C)[C@@H]3CS(=O)(=O)C[C@@H]32)o1 | 5.39 |
